Activity calls are given as the source filed them. The calls are words filed in the database; no cut-off is given here.

For data set [1], the target named is T1, Bile acid receptor (Homo sapiens) (UniProt Q96RI1).
T1 sequence (whole entry): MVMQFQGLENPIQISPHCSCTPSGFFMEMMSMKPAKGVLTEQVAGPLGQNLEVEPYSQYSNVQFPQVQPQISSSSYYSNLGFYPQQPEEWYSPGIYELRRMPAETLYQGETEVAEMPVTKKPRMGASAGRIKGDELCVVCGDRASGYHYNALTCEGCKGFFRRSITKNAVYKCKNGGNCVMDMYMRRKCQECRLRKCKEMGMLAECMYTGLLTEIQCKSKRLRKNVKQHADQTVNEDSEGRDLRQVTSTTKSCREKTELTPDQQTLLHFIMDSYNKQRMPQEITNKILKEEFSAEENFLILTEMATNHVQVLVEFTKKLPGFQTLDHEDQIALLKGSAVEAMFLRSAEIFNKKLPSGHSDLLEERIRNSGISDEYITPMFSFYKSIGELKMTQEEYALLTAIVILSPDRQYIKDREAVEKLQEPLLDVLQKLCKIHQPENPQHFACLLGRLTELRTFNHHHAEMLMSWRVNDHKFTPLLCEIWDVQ
The data set can be described thus: Agonist activity at […] (unknown origin) expressed in human HepG2 cells co-expressing rat CYP7A1 gene promoter assessed as transrepression of CYP7A1 promoter driven luciferase activity at 1 uM relative to untreated control. The class given is cell-based. The gist of the method:
(§1)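 Transient transfection of HepG2 cells (1 × 10^5/well; phenol red-free DMEM, 10% charcoal-stripped FBS, pen/strep) with pCMV-FXR (2 µg), rat CYP7A1 promoter reporter prCYP7A1-luc (6 µg) and pCMV-β-gal (1 µg). After 48 h exposure to 100 nM–10 µM, lysate luciferase was normalized to β-gal and expressed relative to DMSO (=1). 10 µM CDCA reference; at least three determinations.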

Another data set concerns HepG2. Put plainly: Toxicity against human HepG2 cells assessed as effect on cell growth at 100 nM to 1 uM. The class given is cell-based. The following applies: hepg2, 0.1 µM.
Data set [2] deals with T2, Peroxisome proliferator-activated receptor gamma (Homo sapiens) (UniProt P37231).
T2 sequence (whole entry): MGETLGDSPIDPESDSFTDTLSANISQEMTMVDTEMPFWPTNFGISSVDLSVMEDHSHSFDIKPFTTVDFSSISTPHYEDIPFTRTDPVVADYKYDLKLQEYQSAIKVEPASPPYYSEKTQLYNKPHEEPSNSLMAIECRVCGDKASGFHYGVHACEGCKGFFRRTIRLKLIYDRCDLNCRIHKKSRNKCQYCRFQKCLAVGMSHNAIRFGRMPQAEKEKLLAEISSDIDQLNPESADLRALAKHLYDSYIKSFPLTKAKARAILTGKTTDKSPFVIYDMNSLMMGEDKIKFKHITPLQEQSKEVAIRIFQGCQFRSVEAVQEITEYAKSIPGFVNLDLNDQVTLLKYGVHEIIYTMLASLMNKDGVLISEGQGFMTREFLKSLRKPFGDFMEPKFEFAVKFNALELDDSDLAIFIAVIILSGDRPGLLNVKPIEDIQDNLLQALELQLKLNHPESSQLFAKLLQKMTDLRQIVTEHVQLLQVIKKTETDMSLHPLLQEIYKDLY
The data set can be described thus: Agonist activity at PPARgamma (unknown origin) by receptor transactivation assay.

The target in data set [3] is T1, Bile acid receptor (Homo sapiens). The data set can be described thus: Agonist activity at […] (unknown origin) expressed in human HepG2 cells co-expressing human SHP gene promoter assessed as transactivation of SHP promoter driven luciferase activity at 1 uM relative to untreated control. The class given is cell-based.
For data set [4] the target is unchanged. The data set can be described thus: Agonist activity at […] (unknown origin) expressed in human HepG2 cells co-expressing rat CYP7A1 gene promoter assessed as transrepression of CYP7A1 promoter driven luciferase activity relative to untreated control. In kind it is cell-based. Summed up:
as §1

The target is the same in data set [5]. Put plainly: Agonist activity at GAL4 DNA binding domain tagged FXR ligand binding domain (unknown origin) expressed in human HepG2 cells assessed as receptor transactivation measured by relative luciferase activity at 100 nM by luciferase reporter gene based mammalian one-hybrid assay relative to untreated control. In kind it is cell-based. The gist of the method: (§2)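 HepG2 cells seeded at 1 × 10^5 cells/well in phenol red-free DMEM with 10% charcoal-stripped FBS and penicillin/streptomycin. Next day transfected with pGAL4-FXR LBD (2 µg), pG5-luc (6 µg) and pCMV-β-gal normalizer (1 µg). Treated 48 h at 100 nM–10 µM, DMSO vehicle, 10 µM CDCA reference. Luciferase/β-gal ratio expressed relative to DMSO (=1); at least triplicate.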

Data set [6] has the same target. The data set can be described thus: Agonist activity at […] (unknown origin) expressed in human HepG2 cells co-expressing human PLTP gene promoter assessed as transactivation of PLTP promoter driven luciferase activity relative to untreated control. The class given is cell-based.
The target is the same in data set [7]. Put plainly: Agonist activity at […] (unknown origin) expressed in human HepG2 cells co-expressing rat CYP7A1 gene promoter assessed as transrepression of CYP7A1 promoter driven luciferase activity at 10 uM relative to untreated control. In kind it is cell-based. Summed up:
as §1

Data set [8] shares this target. Put plainly: Agonist activity at GAL4 DNA binding domain tagged FXR ligand binding domain (unknown origin) expressed in human HepG2 cells assessed as receptor transactivation measured by relative luciferase activity at 1 uM by luciferase reporter gene based mammalian one-hybrid assay relative to untreated control. The class given is cell-based. The gist of the method:
as §2
(A reporter such as luciferase makes a cellular process visible.)

Data set [9] shares this target. The data set can be described thus: Agonist activity at […] (unknown origin) expressed in human HepG2 cells co-expressing rat CYP7A1 gene promoter assessed as transrepression of CYP7A1 promoter driven luciferase activity at 100 nM relative to untreated control. In kind it is cell-based. Summed up: as §1
Data set [10] shares this target. The data set can be described thus: Agonist activity at […] (unknown origin) expressed in human HepG2 cells co-expressing human SHP gene promoter assessed as transactivation of SHP promoter driven luciferase activity at 100 nM relative to untreated control. The class given is cell-based.
For data set [11] the target is unchanged. The data set can be described thus: Agonist activity at […] (unknown origin) expressed in human HepG2 cells co-expressing human PLTP gene promoter assessed as transactivation of PLTP promoter driven luciferase activity at 100 nM relative to untreated control. In kind it is cell-based. The gist of the method:
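HepG2 cells (1 × 10^5 cells/well, phenol red-free DMEM, 10% charcoal-stripped FBS, pen/strep) transfected the next day with wild-type FXR plasmid pCMV-FXR (2 µg), pPLTP-Luc reporter (6 µg) and pCMV-β-gal (1 µg). Dosed 48 h at 100 nM–10 µM. Luciferase normalized to β-gal, expressed relative to DMSO (=1), 10 µM CDCA reference; mean ± SD of ≥3 determinations.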

The target is the same in data set [12]. Put plainly: Agonist activity at […] (unknown origin) expressed in human HepG2 cells co-expressing human SHP gene promoter assessed as transactivation of SHP promoter driven luciferase activity at 100 nM to 10 uM relative to untreated control. In kind it is cell-based.

In general, inhibition refers to the share of the control response that was lost under treatment. `CO[C@H]1CC2=C(C(=O)C[C@@H](c3ccccc3)O2)[C@H]2CC(=O)O[C@@H]12` [7-O-METHYLCRYPTOCHINONE A]: the outcome in data set [1], in data set [2], in data set [5], in data set [9] and in data set [11] was inactive. Moreover, the figures for the Activity entry (in the data set with HepG2; in data set [4]; in [6]) were “Non-toxic”, “Dose-dependent effect” and “Dose-dependent effect”, respectively. Further, the values for the fold change (FC) in data set [3] and in data set [8] were 3 and 1.5, respectively. In addition, the inhibition in data set [7] is 60%. For the same compound, the outcome in data set [10] was Active.

As for `CO[C@H]1CC2=C(C(=O)C[C@@H](c3ccccc3)O2)[C@@H]2CC(=O)O[C@H]12` [7-O-METHYLCRYPTOCHINONE B], the outcome in data set [1], in data set [2], in [5], in data set [9] and in [11] was inactive. The Activity entry with HepG2 is “Non-toxic”; in data set [4] it was “Dose-dependent effect”; in data set [6] it was “Dose-dependent effect”. Also, the values for the fold change (FC) in data set [3] and in [8] were 3 and 1.5, respectively. Besides, the inhibition in data set [7] worked out at 60%. In [10], the outcome was Active.

Consider `O=C1C[C@@H]2C3=C(C[C@H](O)[C@@H]2O1)O[C@H](c1ccccc1)CC3=O` [CRYPTOCHINONE A], for which the outcome in data set [1] and in [12] was Active. Moreover, the Activity result was “Non-toxic” with HepG2, “Dose-dependent effect” in [4] and “Dose-dependent effect” in data set [6]. The outcome in [2], in [5], in [9] and in data set [11] was inactive. In addition, the inhibition in data set [7] was 60%. The fold change (FC) in [8] came out at 1.5.

Turning to `O=C1C[C@H]2C3=C(C[C@H](O)[C@H]2O1)O[C@H](c1ccccc1)CC3=O` [CRYPTOCHINONE B], the result in data set [1] and in data set [12] was Active. The values for the Activity result (in the data set with HepG2; in [4]; in data set [6]) were “Non-toxic”, “Dose-dependent effect” and “Dose-dependent effect”, respectively. In addition, the outcome in [2], in [5], in data set [9] and in data set [11] was inactive. Further, the inhibition in data set [7] amounted to 60%. Also, the fold change (FC) in data set [8] worked out at 1.5.

For the origin of these results see ChEMBL document CHEMBL3352661, “Cryptochinones from Cryptocarya chinensis act as farnesoid X receptor agonists” (Bioorg Med Chem Lett, 2014).
